These results are taken from ChEMBL document CHEMBL3861955, “Pepluane and Paraliane Diterpenoids from Euphorbia peplus with Potential Anti-inflammatory Activity” (J Nat Prod, 2016).

Residues, ends and D or L forms follow the SMILES beside them. *: point of attachment. Cbz = O=C(OCc1ccccc1)*

One data set is filed under the species Mus musculus. The data set is described as follows: Cytotoxicity against mouse RAW264.7 cells assessed as decrease in cell viability by MTT assay. The data set is classed as toxicity, cell-based. Put shortly:
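Viability measured by MTT, run alongside the LPS/NO assay in the same RAW264.7 cultures: 2 × 10^5 cells/well in RPMI-1640, 24 h preincubation, compound serial dilutions up to 100 μM, then LPS (1 μg/mL) for 18 h. Absorbance read at 595 nm.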

A short description of data set [1]: Antiinflammatory activity in mouse RAW264.7 cells assessed as inhibition of LPS-induced nitric oxide production after 18 hrs by Griess assay. Format: functional, cell-based. Particulars: RAW264.7, 18 h. The procedure, abridged: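 RAW264.7 cells seeded at 2 × 10^5 cells/well in RPMI-1640 and preincubated 24 h. Compounds added as serial dilutions from a top concentration of 100 μM, then LPS (1 μg/mL) stimulation for 18 h. Supernatant nitrite measured with Griess reagent after 5 min incubation, absorbance at 550 nm; proteasome inhibitor MG-132 used as positive control.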
(Griess reagent forms a coloured azo dye with nitrite.)

A word on the IC50: it is the concentration that gives 50% inhibition. Take `CC(=O)O[C@H]1C[C@](C)(O)C[C@@H]2[C@@]1(OC(C)=O)C[C@@]1(C)[C@H](OC(C)=O)[C@H]3[C@@H](OC(=O)c4ccccc4)[C@@H](C)[C@@H](OC(C)=O)[C@]3(O)[C@H](OC(C)=O)[C@@]21C`: the Activity entry in the data set filed under Mus musculus is on record as “Non-Toxic”. The IC50 in data set [1] is greater than 50 µM.

Turning to `CC(=O)O[C@@H]1[C@H]2[C@@H](OC(=O)c3ccccc3)[C@@H](C)C[C@]2(O)[C@H](OC(C)=O)[C@@]2(C)[C@@H]3C[C@@](C)(OC(C)=O)CC(=O)[C@]3(OC(C)=O)C[C@@]12C`, the Activity result in the data set listed under Mus musculus is “Non-Toxic”. Further, the IC50 in data set [1] was found to be 47.5 µM.

For `CC(=O)O[C@@H]1[C@H]2[C@@H](OC(=O)c3ccccc3)[C@@H](C)C[C@]2(O)[C@H](OC(C)=O)[C@@]2(C)[C@@H]3CC(C)(C)C(=O)[C@@H]3C[C@@]12C`, in the data set listed under Mus musculus, the Activity entry was “Non-Toxic”. Further, the IC50 in data set [1] turned out to be 33.7 µM.

For `CC(=O)O[C@@H]1[C@H]2[C@@H](OC(=O)c3ccccc3)[C@@H](C)C[C@]2(O)[C@H](OC(C)=O)[C@@]2(C)[C@@H]3C[C@@](C)(O)CC(=O)[C@]3(OC(C)=O)C[C@@]12C`, the Activity result in the data set listed under Mus musculus is on record as “Non-Toxic”. Also, in data set [1], the IC50 is greater than 50 µM.

On to `CC(=O)O[C@@H]1[C@H]2[C@@H](OC(=O)c3ccccc3)[C@@H](C)C[C@]2(O)[C@H](OC(C)=O)[C@@]2(C)[C@@H]3CC(C)(C)C(=O)[C@]3(O)C[C@@]12C`, for which the Activity result in the data set listed under Mus musculus was “Non-Toxic”. Besides, the concentration for half-maximal inhibition (IC50) in data set [1] stood at 43.2 µM.

Regarding `CC(=O)O[C@H]1C[C@](C)(O)C[C@@H]2[C@@]1(OC(C)=O)C[C@@]1(C)[C@H](OC(C)=O)[C@H]3[C@@H](OC(=O)c4ccccc4)[C@@H](C)C[C@]3(O)[C@H](OC(C)=O)[C@@]21C`, the Activity entry in the data set listed under Mus musculus is recorded as “Non-Toxic”. Further, in data set [1], the IC50 is greater than 50 µM.

With `CC(=O)OC[C@@]12C[C@@]3(OC(C)=O)C(=O)C(C)(C)C[C@H]3[C@]1(C)[C@@H](OC(C)=O)[C@@]1(O)C[C@H](C)[C@H](OC(=O)c3ccccc3)[C@@H]1[C@H]2OC(C)=O`, in the data set filed under Mus musculus, the Activity entry was “Non-Toxic”. Moreover, the IC50 in data set [1] was greater than 50 µM.

With `CC(=O)O[C@H]1C[C@](C)(O)C[C@@H]2[C@@]1(OC(C)=O)C[C@@]1(C)[C@H](OC(C)=O)[C@H]3[C@@H](O)[C@@H](C)C[C@]3(O)[C@H](OC(C)=O)[C@@]21C`, in the data set listed under Mus musculus, the Activity entry was “Non-Toxic”. In addition, the IC50 in data set [1] is greater than 50 µM.

Turning to `CC(=O)O[C@@H]1[C@H]2[C@@H](OC(=O)c3ccccc3)[C@@H](C)C[C@]2(O)[C@H](OC(C)=O)[C@@]2(C)[C@@H]3C[C@@](C)(O)C[C@H](O)[C@]3(OC(C)=O)C[C@@]12C`, the Activity entry in the data set filed under Mus musculus is given as “Non-Toxic”. Also, the IC50 in data set [1] was greater than 50 µM.

In the case of `CC(=O)O[C@@H]1[C@H]2[C@@H](OC(=O)c3ccccc3)[C@@H](C)C[C@]2(O)[C@H](OC(C)=O)[C@@]2(C)[C@@H]3C[C@@](C)(OC(C)=O)C[C@H](O)[C@]3(OC(C)=O)C[C@@]12C`, the Activity result in the data set filed under Mus musculus is recorded as “Non-Toxic”. Further, in data set [1], the half-maximal inhibitory concentration (IC50) is greater than 50 µM.

Turning to `CC(=O)O[C@H]1C[C@](C)(O)C[C@@H]2[C@@]1(O)C[C@@]1(C)[C@H](OC(C)=O)[C@H]3[C@@H](OC(=O)c4ccccc4)[C@@H](C)C[C@]3(O)[C@H](OC(C)=O)[C@@]21C`, the Activity entry in the data set filed under Mus musculus was “Non-Toxic”. Besides, in data set [1], the IC50 was greater than 50 µM.

For `CC(C)C[C@@H](C=O)NC(=O)[C@H](CC(C)C)NC(=O)[C@H](CC(C)C)NC(=O)OCc1ccccc1` [MG-132] (Cbz-Leu-Leu-Leu-aldehyde), the IC50 in data set [1] was found to be 0.18 µM.

`CC(=O)OC[C@@]12C[C@@]3(OC(C)=O)C(=O)C=C(C)C[C@H]3[C@]1(C)[C@@H](OC(C)=O)[C@@]1(O)C[C@H](C)[C@H](OC(=O)c3ccccc3)[C@@H]1[C@H]2OC(C)=O`: the Activity entry in the data set listed under Mus musculus was “Non-Toxic”. Moreover, in data set [1], the concentration for half-maximal inhibition (IC50) was greater than 50 µM.

For the compound `CC(=O)O[C@@H]1[C@H]2[C@@H](OC(=O)c3ccccc3)[C@@H](C)C[C@]2(O)[C@H](OC(C)=O)[C@@]2(C)[C@@H]3CC(C)=CC(=O)[C@]3(OC(C)=O)C[C@@]12C`, the Activity entry in the data set filed under Mus musculus is reported as “Non-Toxic”. The IC50 in data set [1] was 36.6 µM.

As to `CC(=O)O[C@@H]1[C@H]2[C@@H](OC(=O)c3ccccc3)[C@@H](C)C[C@]2(O)[C@H](OC(C)=O)[C@@]2(C)[C@@H]3CC(C)(C)C(=O)[C@]3(OC(C)=O)C[C@@]12C`, the Activity result in the data set filed under Mus musculus was “Non-Toxic”. Further, the IC50 in data set [1] was 29.9 µM.

With `CC(=O)O[C@@H]1[C@H]2[C@@H](OC(=O)c3ccccc3)[C@@H](C)C[C@]2(O)C(=O)[C@@]2(C)[C@@H]3CC(C)(C)C(=O)[C@@H]3C[C@@]12C`, the Activity entry in the data set listed under Mus musculus was “Non-Toxic”. Also, in data set [1], the IC50 was 38.3 µM.

As to `CC(=O)O[C@H]1C[C@](C)(OC(C)=O)C[C@@H]2[C@@]1(OC(C)=O)C[C@@]1(C)[C@H](OC(C)=O)[C@H]3[C@@H](OC(=O)c4ccccc4)[C@@H](C)C[C@]3(O)[C@H](OC(C)=O)[C@@]21C`, in the data set filed under Mus musculus, the Activity entry is reported as “Non-Toxic”. Besides, the IC50 in data set [1] stood at 37.1 µM.

With `CC(=O)O[C@@H]1[C@H]2[C@@H](OC(=O)c3ccccc3)[C@@H](C)C[C@]2(O)[C@H](OC(C)=O)[C@@]2(C)[C@@H]3C[C@](C)(O)CC(=O)[C@]3(OC(C)=O)C[C@@]12C`, the Activity entry in the data set listed under Mus musculus is given as “Non-Toxic”. Moreover, the IC50 in data set [1] was greater than 50 µM.
